Data taken from ChEMBL document CHEMBL3526067, “Metabolism of bis(4-fluorobenzyl)trisulfide and its formation of hemoglobin adduct in rat erythrocytes” (Drug Metab Dispos, 2013).
Blank lines part the entries; values can stand above or below the molecule they belong to.

Legend:
Blood [1] = assay: Retention time in Sprague-Dawley rat whole blood treated with 50 uM Bis(4-fluorobenzyl)trisulfide after 15 mins by HPLC analysis; assay type: ADME, tissue-based; details: 0.25 h
Blood [2] = assay: Drug level in Sprague-Dawley rat whole blood treated with BFBTS at 50 uM after 15 mins by HPLC analysis; assay type: ADME, tissue-based; details: 0.25 h
Blood [3] = assay: Drug level in Sprague-Dawley rat whole blood treated with BFBTS at 50 uM by GC/MS analysis; assay type: ADME, tissue-based
[4] = Drug level in phosphate buffered saline treated with BFBTS at 5 uM by HPLC analysis in presence of GSH; assay type: physicochemical; details: buffer
[5] = Drug metabolism in phosphate buffered saline treated with BFBTS at 5 uM by HPLC analysis in presence of cysteine; assay type: physicochemical; details: buffer
[6] = Drug metabolism in phosphate buffered saline treated with BFBTS at 5 uM by HPLC analysis in presence of N-acetyl cysteine; assay type: physicochemical; details: buffer
[7] = Drug metabolism in phosphate buffered saline treated with BFBTS at 5 uM by HPLC analysis in presence of coenzyme A; assay type: physicochemical; details: buffer
[8] = Drug metabolism in Sprague-Dawley rat RBC assessed as BFBDS metabolite formation by HPLC analysis; assay type: ADME, cell-based; details: erythrocyte
Method in brief: (§1)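 BFBTS (final 50 μM) incubated at 37°C with rat RBCs diluted with an equal volume of PBS, for 5, 10, 15, 30, 45 and 60 min. For M2 (p-FBM) and M3 (p-FBA), two volumes of acetonitrile added before HPLC. BFBTS and M1 were extracted by a cited method.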

[9] = Drug metabolism in Sprague-Dawley rat RBC assessed as p-FBA metabolite formation by HPLC analysis; assay type: ADME, cell-based; details: erythrocyte; method in brief: as §1
[10] = Drug metabolism in Sprague-Dawley rat RBC assessed as BFBTS formation by HPLC analysis; assay type: ADME, cell-based; details: erythrocyte; method in brief: as §1
[11] = Drug level in Sprague-Dawley rat RBC treated with BFBTS by HPLC analysis; assay type: ADME, cell-based; details: erythrocyte
Method in brief: (§2)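 Male Sprague-Dawley rat RBCs (200–220 g rats), washed three times with PBS pH 7.4 and resuspended in PBS, incubated separately with each metabolite. Metabolites confirmed against authentic standards.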

[12] = Drug level in Sprague-Dawley rat RBC treated with BFBDS by HPLC analysis; assay type: ADME, cell-based; details: erythrocyte; method in brief: as §2
[13] = Drug level in Sprague-Dawley rat RBC treated with p-FBA by HPLC analysis; assay type: ADME, cell-based; details: erythrocyte
Blood [14] = assay: Drug level in Sprague-Dawley rat whole blood treated with BFBTS by HPLC analysis; assay type: ADME, tissue-based
Blood [15] = assay: Drug metabolism in Sprague-Dawley rat whole blood assessed as BFBDS metabolite formation at 50 uM by GC/MS analysis; assay type: ADME, tissue-based
Blood [16] = assay: Drug metabolism in Sprague-Dawley rat whole blood assessed as p-FBM metabolite formation at 50 uM by GC/MS analysis; assay type: ADME, tissue-based
[17] = Drug metabolism in phosphate buffered saline assessed as p-FBM metabolite formation at 5 uM by HPLC analysis in presence of GSH; assay type: physicochemical; details: buffer
[18] = Drug metabolism in phosphate buffered saline assessed as p-FBM metabolite formation at 5 uM by HPLC analysis in presence of cysteine; assay type: physicochemical; details: buffer
[19] = Drug metabolism in phosphate buffered saline assessed as p-FBM metabolite formation at 5 uM by HPLC analysis in presence of coenzyme A; assay type: physicochemical; details: buffer
[20] = Stability of compound in phosphate buffered saline at 5 uM after 30 mins by HPLC analysis in presence of GSH; assay type: physicochemical; details: buffer, 0.5 h
[21] = Stability of compound in phosphate buffered saline at 5 uM after 30 mins by HPLC analysis in presence of cysteine; assay type: physicochemical; details: buffer, 0.5 h
[22] = Stability of compound in phosphate buffered saline at 5 uM after 30 mins by HPLC analysis in presence of N-acetyl cysteine; assay type: physicochemical; details: buffer, 0.5 h
[23] = Stability of compound in phosphate buffered saline at 5 uM after 30 mins by HPLC analysis in presence of coenzyme A; assay type: physicochemical; details: buffer, 0.5 h
[24] = Stability in Sprague-Dawley rat RBC at 5 uM incubated for 1 hr after 5 mM thiol residue blocking agent iodoacetamide challenge by HPLC analysis; assay type: ADME, cell-based; details: erythrocyte
[25] = Drug metabolism in Sprague-Dawley rat RBC assessed as p-FBM metabolite formation by HPLC analysis; assay type: ADME, cell-based; details: erythrocyte; method in brief: as §1
[26] = Drug level in Sprague-Dawley rat RBC treated with p-FBM by HPLC analysis; assay type: ADME, cell-based; details: erythrocyte; method in brief: as §2
Blood [27] = assay: Drug metabolism in Sprague-Dawley rat whole blood assessed as BFBDS metabolite formation by HPLC analysis; assay type: ADME, tissue-based
Blood [28] = assay: Drug metabolism in Sprague-Dawley rat whole blood assessed as p-FBM metabolite formation by HPLC analysis; assay type: ADME, tissue-based
Blood [29] = assay: Drug metabolism in Sprague-Dawley rat whole blood assessed as p-FBA metabolite formation by HPLC analysis; assay type: ADME, tissue-based
Blood [30] = assay: Drug metabolism in Sprague-Dawley rat whole blood assessed as p-FBA metabolite formation at 50 uM by UPLC-MS/MS analysis; assay type: ADME, tissue-based
Method in brief: (§3)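 p-FBA in rat whole blood incubated with BFBTS, measured by UPLC-MS. 0.1% formic acid/acetonitrile gradient at 0.2 ml/min, column 25°C. Capillary 3.30 kV, cone 31 V, source 150°C, desolvation 350°C.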

[31] = Drug recovery in Sprague-Dawley rat whole blood at 64 uM after 2 hrs by HPLC analysis; assay type: ADME, tissue-based; details: read-out: Drug recovery
Method in brief: (§4)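 Recovery test: BFBTS 64 μM incubated for 2 h with rat whole blood, plasma (3,000 g, 10 min) or PBS-washed RBCs. Liquid-liquid extraction, then HPLC; recovery compared across the three matrices.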

[32] = Drug recovery in Sprague-Dawley rat plasma at 64 uM after 2 hrs by HPLC analysis; assay type: ADME, cell-free; details: read-out: Drug recovery; method in brief: as §4
[33] = Drug recovery in Sprague-Dawley rat RBC at 64 uM after 2 hrs by HPLC analysis; assay type: ADME, cell-based; details: erythrocyte; method in brief: as §4
[34] = Drug metabolism in Sprague-Dawley rat RBC assessed as rapid p-FBM metabolite formation at 50 uM by HPLC analysis; assay type: ADME, cell-based; details: erythrocyte; method in brief: as §1
[35] = Drug metabolism in Sprague-Dawley rat RBC assessed as p-FBA metabolite formation at slow rate at 50 uM by HPLC analysis; assay type: ADME, cell-based; details: erythrocyte; method in brief: as §1
[36] = Half life in Sprague-Dawley rat diluted RBC at 25 uM by HPLC analysis; assay type: ADME, cell-based, Erythrocyte; details: diluted red blood cells (RBC)
Method in brief: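 BFBTS incubated with diluted rat RBCs (10^8/ml) for 1.5, 3, 5, 10 and 15 min. After extraction, BFBTS measured by HPLC. Half-life from nonlinear regression of concentration-time data; n = 3, means with SD.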

[37] = Half life in Sprague-Dawley rat diluted RBC at 1 uM by HPLC analysis; assay type: ADME, cell-based, Erythrocyte; details: diluted red blood cells (RBC)
[38] = Drug metabolism in phosphate buffered saline assessed as BFBDS metabolite formation at 5 uM by HPLC analysis in presence of GSH; assay type: physicochemical; details: buffer
[39] = Drug metabolism in phosphate buffered saline assessed as BFBDS metabolite formation at 5 uM by HPLC analysis in presence of cysteine; assay type: physicochemical; details: buffer
[40] = Drug metabolism in phosphate buffered saline assessed as BFBDS metabolite formation at 5 uM by HPLC analysis in presence of N-acetyl cysteine; assay type: physicochemical; details: buffer
Blood [41] = assay: Drug level in Sprague-Dawley rat whole blood treated with BFBTS at 50 uM by UPLC-MS/MS analysis; assay type: ADME, tissue-based; method in brief: as §3
[42] = Drug level in phosphate buffered saline treated with BFBTS at 5 uM at pH 7.4 after 30 mins by LC-MS analysis in presence of GSH; assay type: physicochemical; details: buffer, pH 7.4, 0.5 h
Method in brief: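 BFBTS 5 μM incubated with GSH 0.5 mM in PBS pH 7.4 for 30 min. Two volumes of acetonitrile added, then HPLC and LC-MS to identify reaction products.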

Retention_time (Blood [1]): 24.66 min
Drug metabolism (Blood [2]): metabolite_detected
Drug metabolism (Blood [3]): metabolite_detected
Drug metabolism [4]: metabolite_detected
Drug metabolism [5]: metabolite_detected
Drug metabolism [6]: metabolite_detected
Drug metabolism [7]: metabolite_detected
Drug metabolism [8]: metabolite_detected
Drug metabolism [9]: metabolite_detected
Drug metabolism [10]: metabolite_not_detected
Drug metabolism [11]: metabolite_detected
Drug metabolism [12]: metabolite_detected
Drug metabolism [13]: metabolite_not_detected
Drug metabolism (Blood [14]): metabolite_detected
Compound: Fc1ccc(CS)cc1

Drug metabolism (Blood [15]): metabolite_detected
Drug metabolism (Blood [16]): metabolite_detected
Drug metabolism [17]: metabolite_detected
Drug metabolism [18]: metabolite_detected
Drug metabolism [19]: metabolite_detected
Stability [20]: Unstable
Stability [21]: Unstable
Stability [22]: Unstable
Stability [23]: Unstable
Stability [24]: Stable
Drug metabolism [8]: metabolite_detected
Drug metabolism [25]: metabolite_detected
Drug metabolism [9]: metabolite_detected
Drug metabolism [12]: metabolite_not_detected
Drug metabolism [26]: metabolite_not_detected
Drug metabolism [13]: metabolite_not_detected
Drug metabolism (Blood [27]): metabolite_detected
Drug metabolism (Blood [28]): metabolite_detected
Drug metabolism (Blood [29]): metabolite_detected
Drug metabolism (Blood [30]): metabolite_detected
remaining at 2 h, 64 µM [31]: 2.54%
remaining at 2 h, 64 µM [32]: 13%
Drug recovery [33]: Not Active
Drug metabolism [34]: metabolite_detected
Drug metabolism [35]: metabolite_detected
half-life at 25 µM [36]: 24 s
half-life at 1 µM [37]: < 30 s
Drug metabolism [38]: metabolite_detected
Drug metabolism [39]: metabolite_detected
Drug metabolism [40]: metabolite_detected
Compound: Fc1ccc(CSSSCc2ccc(F)cc2)cc1

Retention_time (Blood [1]): 8.15 min
Drug metabolism (Blood [2]): metabolite_detected
Drug metabolism [8]: metabolite_not_detected
Drug metabolism [25]: metabolite_not_detected
Drug metabolism [10]: metabolite_not_detected
Drug metabolism [11]: metabolite_detected
Drug metabolism [12]: metabolite_detected
Drug metabolism [26]: metabolite_detected
Drug metabolism (Blood [14]): metabolite_detected
Drug metabolism (Blood [41]): metabolite_detected
Compound: O=C(O)c1ccc(F)cc1

Retention_time (Blood [1]): 38.89 min
Drug metabolism (Blood [2]): metabolite_detected
Drug metabolism (Blood [3]): metabolite_detected
Drug metabolism [4]: metabolite_detected
Drug metabolism [5]: metabolite_detected
Drug metabolism [6]: metabolite_detected
Drug metabolism [7]: metabolite_detected
Drug metabolism [25]: metabolite_detected
Drug metabolism [9]: metabolite_detected
Drug metabolism [10]: metabolite_not_detected
Drug metabolism [11]: metabolite_detected
Drug metabolism [26]: metabolite_detected
Drug metabolism [13]: metabolite_not_detected
Drug metabolism (Blood [14]): metabolite_detected
Compound: Fc1ccc(CSSCc2ccc(F)cc2)cc1

Drug uptake [42]: metabolite_detected
Compound: N[C@@H](CCC(=O)N[C@@H](CSSCc1ccc(F)cc1)C(=O)NCC(=O)O)C(=O)O
